From ChEMBL document CHEMBL1151781, “Selectivity of inhibitors of endocannabinoid biosynthesis evaluated by activity-based protein profiling” (Bioorg Med Chem Lett, 2008)
Calls of active or inactive are those of the source. The calls are words filed in the database; no cut-off is given here.

How the values were obtained:
[1] = molecular target: Phosphatidylserine lipase ABHD16A (Homo sapiens, UniProt O95870); experiment: Inhibition of recombinant BAT5 transfected in HEK293T cells by SDS-PAGE using rhodamine-tagged FP probe; format: cell-based, HEK-293T
Method in brief: (§1)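 HEK293T cells were transfected with cDNA for the target hydrolase. The transfected proteome was treated with inhibitor across 0.01-100 μM, then labeled with rhodamine-tagged fluorophosphonate probe (FP-Rh). Loss of probe labeling was read to give IC50. Values are means ± standard errors of three independent experiments.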

[2] = molecular target: T1, Diacylglycerol lipase-alpha (Mus musculus) (UniProt Q6WQJ1); experiment: Inhibition of DAGLalpha in mouse brain assessed as >15 average spectral count at 5 uM treated for 30 mins by ABPP-MudPIT assay; format: tissue-based
T1 sequence (whole entry): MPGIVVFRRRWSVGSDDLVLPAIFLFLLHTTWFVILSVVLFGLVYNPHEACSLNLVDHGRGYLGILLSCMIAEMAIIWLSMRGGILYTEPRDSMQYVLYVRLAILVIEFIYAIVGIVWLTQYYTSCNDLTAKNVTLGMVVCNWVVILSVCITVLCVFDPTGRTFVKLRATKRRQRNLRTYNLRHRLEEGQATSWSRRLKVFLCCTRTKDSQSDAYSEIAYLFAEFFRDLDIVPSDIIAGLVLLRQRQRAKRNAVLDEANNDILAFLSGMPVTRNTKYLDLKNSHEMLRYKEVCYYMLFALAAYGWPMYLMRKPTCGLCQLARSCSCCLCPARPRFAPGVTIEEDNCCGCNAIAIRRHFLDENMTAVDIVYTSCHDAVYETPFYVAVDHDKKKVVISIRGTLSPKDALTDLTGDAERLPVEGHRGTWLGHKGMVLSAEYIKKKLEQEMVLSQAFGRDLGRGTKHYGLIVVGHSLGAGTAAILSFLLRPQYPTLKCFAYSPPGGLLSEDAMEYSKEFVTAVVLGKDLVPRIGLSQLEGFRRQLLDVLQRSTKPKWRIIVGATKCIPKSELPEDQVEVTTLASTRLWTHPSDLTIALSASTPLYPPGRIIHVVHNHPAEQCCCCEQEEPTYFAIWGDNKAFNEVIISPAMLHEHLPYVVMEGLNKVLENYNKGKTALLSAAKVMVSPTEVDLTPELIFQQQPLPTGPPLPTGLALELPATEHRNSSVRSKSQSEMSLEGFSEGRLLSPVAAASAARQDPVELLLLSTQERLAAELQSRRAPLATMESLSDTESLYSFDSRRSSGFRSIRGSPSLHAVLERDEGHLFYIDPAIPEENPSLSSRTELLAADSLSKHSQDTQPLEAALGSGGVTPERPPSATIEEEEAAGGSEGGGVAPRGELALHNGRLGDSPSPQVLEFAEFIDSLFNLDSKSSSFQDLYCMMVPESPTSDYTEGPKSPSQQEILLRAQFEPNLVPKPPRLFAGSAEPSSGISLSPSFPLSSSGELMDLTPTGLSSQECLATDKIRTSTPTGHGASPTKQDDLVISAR

[3] = molecular target: Monoacylglycerol lipase ABHD6 (Mus musculus) (UniProt Q8R2Y0); experiment: Inhibition of ABHD6 in mouse brain at 0.01 to 100 uM treated for 30 mins by SDS-PAGE using rhodamine-tagged FP probe; format: tissue-based
Method in brief: (§2)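 Mouse brain membrane proteome preincubated with inhibitor across 0.01-100 μM for 30 min. A rhodamine-tagged fluorophosphonate probe (FP-Rh) was then added for 60 min. Samples were resolved by SDS-PAGE, and probe labeling of each hydrolase band was read by in-gel fluorescence scanning.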

[4] = molecular target: Neutral cholesterol ester hydrolase 1 (Homo sapiens, UniProt Q6PIU2); experiment: Inhibition of recombinant KIAA1363 transfected in HEK293T cells by SDS-PAGE using rhodamine-tagged FP probe; format: cell-based, HEK-293T; method in brief: as §1
[5] = molecular target: T2, Diacylglycerol lipase-beta (Mus musculus) (UniProt Q91WC9); experiment: Inhibition of DAGLbeta in mouse brain assessed as >15 average spectral count at 5 uM treated for 30 mins by ABPP-MudPIT assay; format: tissue-based
T2 sequence (whole entry): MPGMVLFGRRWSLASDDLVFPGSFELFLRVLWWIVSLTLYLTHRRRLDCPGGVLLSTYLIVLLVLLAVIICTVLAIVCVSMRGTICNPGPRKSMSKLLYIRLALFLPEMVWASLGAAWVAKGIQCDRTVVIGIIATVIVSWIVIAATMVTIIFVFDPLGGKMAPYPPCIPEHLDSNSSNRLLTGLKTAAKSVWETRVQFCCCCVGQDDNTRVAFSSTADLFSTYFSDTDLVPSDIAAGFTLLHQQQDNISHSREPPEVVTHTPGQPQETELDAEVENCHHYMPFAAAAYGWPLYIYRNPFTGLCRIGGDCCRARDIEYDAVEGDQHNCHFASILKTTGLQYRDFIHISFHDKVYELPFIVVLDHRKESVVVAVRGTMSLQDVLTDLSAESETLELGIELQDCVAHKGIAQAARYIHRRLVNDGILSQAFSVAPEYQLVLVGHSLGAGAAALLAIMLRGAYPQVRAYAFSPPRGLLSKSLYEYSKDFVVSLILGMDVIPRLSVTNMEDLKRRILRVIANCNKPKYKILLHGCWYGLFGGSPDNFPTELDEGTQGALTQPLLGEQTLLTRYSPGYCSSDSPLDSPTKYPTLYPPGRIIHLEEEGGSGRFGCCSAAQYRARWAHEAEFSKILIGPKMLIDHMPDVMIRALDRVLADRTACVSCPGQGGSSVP

[6] = molecular target: T2, Diacylglycerol lipase-beta (Mus musculus); experiment: Inhibition of DAGLbeta in mouse brain assessed as >15 average spectral count at 50 uM treated for 30 mins by ABPP-MudPIT assay; format: tissue-based
[7] = molecular target: T3, Neutral cholesterol ester hydrolase 1 (Mus musculus) (UniProt Q8BLF1); experiment: Inhibition of KIAA1363 in mouse brain at 0.01 to 100 uM treated for 30 mins by SDS-PAGE using rhodamine-tagged FP probe; format: tissue-based; method in brief: as §2
T3 sequence (whole entry): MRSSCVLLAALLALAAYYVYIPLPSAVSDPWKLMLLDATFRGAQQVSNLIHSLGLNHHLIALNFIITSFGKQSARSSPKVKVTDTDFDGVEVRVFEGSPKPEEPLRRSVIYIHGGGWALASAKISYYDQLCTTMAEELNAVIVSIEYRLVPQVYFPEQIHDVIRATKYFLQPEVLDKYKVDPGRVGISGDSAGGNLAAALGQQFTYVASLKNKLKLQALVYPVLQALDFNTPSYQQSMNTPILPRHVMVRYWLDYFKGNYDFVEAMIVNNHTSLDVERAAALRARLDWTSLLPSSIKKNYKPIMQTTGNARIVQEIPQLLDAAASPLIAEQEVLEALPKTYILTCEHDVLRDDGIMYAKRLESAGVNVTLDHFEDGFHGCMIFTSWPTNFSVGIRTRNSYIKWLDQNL

[8] = molecular target: Platelet-activating factor acetylhydrolase (Homo sapiens, UniProt Q13093); experiment: Inhibition of recombinant PLA2g7 transfected in HEK293T cells by SDS-PAGE using rhodamine-tagged FP probe; format: cell-based, HEK-293T; method in brief: as §1
Chain of Platelet-activating factor acetylhydrolase (Q13093 whole entry): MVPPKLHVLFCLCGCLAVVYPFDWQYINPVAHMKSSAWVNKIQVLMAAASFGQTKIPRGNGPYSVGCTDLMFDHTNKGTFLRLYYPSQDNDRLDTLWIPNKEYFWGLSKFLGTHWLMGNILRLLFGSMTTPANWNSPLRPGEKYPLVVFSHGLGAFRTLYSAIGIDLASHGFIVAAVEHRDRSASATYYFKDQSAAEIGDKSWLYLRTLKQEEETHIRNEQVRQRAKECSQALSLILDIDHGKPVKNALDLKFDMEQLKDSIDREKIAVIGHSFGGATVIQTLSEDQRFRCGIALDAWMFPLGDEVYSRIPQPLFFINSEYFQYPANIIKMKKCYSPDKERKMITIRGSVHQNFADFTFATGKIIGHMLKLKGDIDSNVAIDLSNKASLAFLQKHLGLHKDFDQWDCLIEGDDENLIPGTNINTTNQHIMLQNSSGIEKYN

Chain of Phosphatidylserine lipase ABHD16A (O95870 whole entry): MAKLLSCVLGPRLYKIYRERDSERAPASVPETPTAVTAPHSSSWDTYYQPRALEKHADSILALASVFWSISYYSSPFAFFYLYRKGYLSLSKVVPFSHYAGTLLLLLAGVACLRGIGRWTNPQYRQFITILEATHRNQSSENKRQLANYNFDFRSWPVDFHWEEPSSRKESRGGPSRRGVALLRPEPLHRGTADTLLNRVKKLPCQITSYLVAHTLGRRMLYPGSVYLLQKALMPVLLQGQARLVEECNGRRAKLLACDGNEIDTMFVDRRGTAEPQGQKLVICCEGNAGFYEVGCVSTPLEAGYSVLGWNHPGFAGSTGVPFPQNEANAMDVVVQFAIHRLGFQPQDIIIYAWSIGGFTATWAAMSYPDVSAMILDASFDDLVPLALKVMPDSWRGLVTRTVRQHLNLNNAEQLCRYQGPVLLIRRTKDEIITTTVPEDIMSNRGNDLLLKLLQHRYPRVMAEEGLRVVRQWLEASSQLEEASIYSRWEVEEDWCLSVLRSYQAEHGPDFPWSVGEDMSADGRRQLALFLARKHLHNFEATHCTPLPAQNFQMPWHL
Chain of Monoacylglycerol lipase ABHD6 (Mus musculus) (Q8R2Y0 whole entry): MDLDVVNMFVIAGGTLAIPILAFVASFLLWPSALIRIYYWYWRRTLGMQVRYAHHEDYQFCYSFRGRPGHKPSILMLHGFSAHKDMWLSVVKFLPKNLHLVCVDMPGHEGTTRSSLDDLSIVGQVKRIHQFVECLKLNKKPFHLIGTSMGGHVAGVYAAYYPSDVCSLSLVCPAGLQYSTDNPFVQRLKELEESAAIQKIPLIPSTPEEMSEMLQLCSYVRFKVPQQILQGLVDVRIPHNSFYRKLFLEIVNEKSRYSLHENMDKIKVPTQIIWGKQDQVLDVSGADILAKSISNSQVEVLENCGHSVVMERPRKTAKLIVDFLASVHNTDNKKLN
Chain of Neutral cholesterol ester hydrolase 1 (Q6PIU2 whole entry): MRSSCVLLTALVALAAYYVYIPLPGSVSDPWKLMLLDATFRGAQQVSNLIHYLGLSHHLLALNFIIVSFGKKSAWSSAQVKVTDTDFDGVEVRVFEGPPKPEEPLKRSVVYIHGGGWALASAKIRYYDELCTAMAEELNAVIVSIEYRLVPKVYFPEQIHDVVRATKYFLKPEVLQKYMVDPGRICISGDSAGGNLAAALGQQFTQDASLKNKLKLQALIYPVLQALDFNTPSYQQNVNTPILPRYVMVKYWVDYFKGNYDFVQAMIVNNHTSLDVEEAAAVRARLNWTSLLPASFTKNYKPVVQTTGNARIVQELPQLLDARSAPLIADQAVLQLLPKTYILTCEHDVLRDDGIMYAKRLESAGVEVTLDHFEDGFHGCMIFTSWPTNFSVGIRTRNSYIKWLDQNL

| Structure (SMILES) | IC50 [1] [µM] | Activity [2] | Activity [3] | IC50 [4] [µM] | Activity [5] | Activity [6] | Activity [7] | IC50 [8] [µM] |
| --- | --- | --- | --- | --- | --- | --- | --- | --- |
| CCCCCCCCCCC[C@@H](C[C@@H]1OC(=O)[C@H]1CCCCCC)OC(=O)[C@H](CC(C)C)NC=O [ORLISTAT] | 0.03 | inactive | Active | > 100 | inactive | inactive | Active | 0.05 |
| O=C(NCCCCCCNC(=O)ON=C1CCCCC1)ON=C1CCCCC1 | 23 | inactive | Active | 10 | inactive | inactive | Active | 11 |
